Test results published in ChEMBL document CHEMBL1123589, “Phenylpiperazine-based radiopharmaceuticals for brain imaging. 3. Synthesis and evaluation of radioiodinated 1-alkyl-4-phenylpiperazines” (J Med Chem, 1987).

How the values were obtained:
Settings in all cases: in vivo
Rattus norvegicus [1] = test: The biodistribution of the [125I]-labeled compound in rats after intravenous injection was evaluated in thyroid at 4.00 hrs; value ranges from 14.14-15.81 (ID.kg/g); assay type: ADME, organism-based, Thyroid gland
Method in brief: (§1)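 Male Sprague-Dawley rats (250–300 g) under ether anesthesia given iv 0.1 mL saline containing 10–15 μCi of NCA ¹²⁵I-labeled agent (chloramine-T iodination, HPLC-purified). Groups of 3 killed at 0.25, 1 and 4 h. Blood and tissues excised, weighed and γ-counted. Values are mean (range) of % injected dose × body mass (kg) per gram of tissue.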

Rattus norvegicus [2] = test: The biodistribution of the [125I]-labeled compound in rats after intravenous injection was evaluated in thyroid at 0.25 hrs; value ranges from 1.31-2.46( ID.kg/g); assay type: ADME, organism-based, Thyroid gland; method in brief: as §1
Rattus norvegicus [3] = test: The biodistribution of the [125I]-labeled compound in rats after intravenous injection was evaluated in blood at 0.25 hrs (ID.kg/g); assay type: ADME, organism-based
Method in brief: (§2)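 Male Sprague-Dawley rats (250–300 g) under ether anesthesia were given an iv injection of no-carrier-added 125I-labelled agent (10–15 μCi in 0.1 mL saline). The agent was iodinated with chloramine-T in acetate buffer and purified by C-18 HPLC. Groups of N = 3 were killed at 0.25, 1 and 4 h. Blood and tissues were weighed and γ-counted. Values are % ID·kg/g, mean (range).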

Rattus norvegicus [4] = test: The biodistribution of the [125I]-labeled compound in rats after intravenous injection was evaluated in fat at 0.25 hr (ID. kg/g); assay type: ADME, organism-based, Adipose tissue; method in brief: as §2
Rattus norvegicus [5] = test: The biodistribution of the [125I]-labeled compound in rats after intravenous injection was evaluated in kidney at 4.00 hrs; value ranges from 0.26-0.35 (ID.kg/g); assay type: ADME, organism-based
Method in brief: (§3)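 Male Sprague-Dawley rats (250–300 g), under ether anesthesia, given 10–15 μCi of the NCA ¹²⁵I-labeled agent iv in 0.1 mL saline. Groups of N = 3 were killed at 0.25, 1 or 4 h. Blood and tissues were removed, weighed and counted in a γ-well scintillation counter. Values are mean % ID·kg/g (range).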

Rattus norvegicus [6] = test: The biodistribution of the [125I]-labeled compound in rats after intravenous injection was evaluated in brain at 0.25 hrs; value ranges from 0.23-0.25 (ID.kg/g); assay type: ADME, organism-based; method in brief: as §2
Rattus norvegicus [7] = test: The biodistribution of the [125I]-labeled compound in rats after intravenous injection was evaluated in thyroid at 1.00 hrs; value ranges from 2.56-3.24 (ID.kg/g); assay type: ADME, organism-based, Thyroid gland; method in brief: as §1
Rattus norvegicus [8] = test: The biodistribution of the [125I]-labeled compound in rats after intravenous injection was evaluated in adrenal at 1.00 hrs; value ranges from 0.84-1.04 (ID.kg/g); assay type: ADME, organism-based; method in brief: as §2
Rattus norvegicus [9] = test: The biodistribution of the [125I]-labeled compound in rats after intravenous injection was evaluated in brain at 1.00 hrs; value ranges from 0.14-0.15 (ID.kg/g); assay type: ADME, organism-based; method in brief: as §2
Rattus norvegicus [10] = test: The biodistribution of the [125I]-labeled compound in rats after intravenous injection was evaluated in heart at 4.00 hrs; value ranges from 0.04-0.06 (ID.kg/g); assay type: ADME, organism-based; method in brief: as §3
Rattus norvegicus [11] = test: The biodistribution of the [125I]-labeled compound in rats after intravenous injection was evaluated in liver at 0.25 hr; value ranges from 0.69-1.03 (ID.kg/g); assay type: ADME, organism-based; method in brief: as §3
Rattus norvegicus [12] = test: The biodistribution of the [125I]-labeled compound in rats after intravenous injection was evaluated in kidney at 1.00 hrs; value ranges from 0.26-0.35 (ID.kg/g); assay type: ADME, organism-based; method in brief: as §3
Rattus norvegicus [13] = test: The biodistribution of the [125I]-labeled compound in rats after intravenous injection was evaluated in muscle at 0.25 hrs; value ranges from 0.03-0.04 (ID.kg/g); assay type: ADME, organism-based, Muscle tissue; method in brief: as §1
Rattus norvegicus [14] = test: The biodistribution of the [125I]-labeled compound in rats after intravenous injection was evaluated in muscle at 1.00 hrs; value ranges from 0.03-0.04 (ID.kg/g); assay type: ADME, organism-based, Muscle tissue; method in brief: as §1
Rattus norvegicus [15] = test: The biodistribution of the [125I]-labeled compound in rats after intravenous injection was evaluated in liver at 1.00 hrs; value ranges from 0.54-0.58 (ID.kg/g); assay type: ADME, organism-based; method in brief: as §3
Rattus norvegicus [16] = test: The biodistribution of the [125I]-labeled compound in rats after intravenous injection was evaluated in adrenal at 4.00 hrs; value ranges from 0.20-0.32 (ID.kg/g); assay type: ADME, organism-based; method in brief: as §2
Rattus norvegicus [17] = test: The biodistribution of the [125I]-labeled compound in rats after intravenous injection was evaluated in lung at 4.00 hrs (ID.kg/g); assay type: ADME, organism-based; method in brief: as §3
Rattus norvegicus [18] = test: The biodistribution of the [125I]-labeled compound in rats after intravenous injection was evaluated in fat at 1.00 hrs; value ranges from 0.07-0.09 (ID.kg/g); assay type: ADME, organism-based, Adipose tissue; method in brief: as §2
Rattus norvegicus [19] = test: The biodistribution of the [125I]-labeled compound in rats after intravenous injection was evaluated in heart at 1.00 hrs; value ranges from 0.08-0.09 (ID.kg/g); assay type: ADME, organism-based; method in brief: as §2
Rattus norvegicus [20] = test: The biodistribution of the [125I]-labeled compound in rats after intravenous injection was evaluated in adrenal at 0.25 hrs; value ranges from 1.25-1.44 (ID.kg/g); assay type: ADME, organism-based; method in brief: as §2
Rattus norvegicus [21] = test: The biodistribution of the [125I]-labeled compound in rats after intravenous injection was evaluated in lung at 1.00 hrs; value ranges from 0.34-0.43 (ID.kg/g); assay type: ADME, organism-based; method in brief: as §3
Rattus norvegicus [22] = test: The biodistribution of the [125I]-labeled compound in rats after intravenous injection was evaluated in blood at 1.00 hrs (ID.kg/g); assay type: ADME, organism-based; method in brief: as §2
Rattus norvegicus [23] = test: The biodistribution of the [125I]-labeled compound in rats after intravenous injection was evaluated in liver at 4.00 hrs; value ranges from 0.40-0.61 (ID.kg/g); assay type: ADME, organism-based; method in brief: as §3
Rattus norvegicus [24] = test: The biodistribution of the [125I]-labeled compound in rats after intravenous injection was evaluated in brain at 4.00 hrs; value ranges from 0.04-0.05 (ID.kg/g); assay type: ADME, organism-based; method in brief: as §2
Rattus norvegicus [25] = test: The biodistribution of the [125I]-labeled compound in rats after intravenous injection was evaluated in kidney at 0.25 hr; value ranges from 0.28-0.32 (ID.kg/g); assay type: ADME, organism-based; method in brief: as §3
Rattus norvegicus [26] = test: The biodistribution of the [125I]-labeled compound in rats after intravenous injection was evaluated in blood at 4.00 hrs; value ranges from […]-0.09 (ID.kg/g); assay type: ADME, organism-based; method in brief: as §2
Rattus norvegicus [27] = test: The biodistribution of the [125I]-labeled compound in rats after intravenous injection was evaluated in lung at 0.25 hrs; value ranges from 0.52-0.58 (ID.kg/g); assay type: ADME, organism-based; method in brief: as §3
Rattus norvegicus [28] = test: The biodistribution of the [125I]-labeled compound in rats after intravenous injection was evaluated in heart at 0.25 hrs (ID.kg/g); assay type: ADME, organism-based; method in brief: as §2
Rattus norvegicus [29] = test: The biodistribution of the [125I]-labeled compound in rats after intravenous injection was evaluated in fat at 4.00 hrs; value ranges from 0.07-0.09 (ID.kg/g); assay type: ADME, organism-based, Adipose tissue; method in brief: as §2
Rattus norvegicus [30] = test: The biodistribution of the [125I]-labeled compound in rats after intravenous injection was evaluated in muscle at 4.00 hrs (ID.kg/g); assay type: ADME, organism-based, Muscle tissue; method in brief: as §1

With `CCN1CCN(c2ccc(I)cc2)CC1` the Biodistribution (Rattus norvegicus [1]) was 15.81%, the Biodistribution (Rattus norvegicus [2]) was 2.46% and the Biodistribution (Rattus norvegicus [3]) was 0.04 % ID·kg/g. It also gave a Biodistribution (Rattus norvegicus [4]) of 0.09 % ID·kg/g, a Biodistribution (Rattus norvegicus [5]) of 0.35% and a Biodistribution (Rattus norvegicus [6]) of 0.25%. The Biodistribution (Rattus norvegicus [7]) was 3.24%, the Biodistribution (Rattus norvegicus [8]) was 1.04% and the Biodistribution (Rattus norvegicus [9]) was 0.16%. The Biodistribution (Rattus norvegicus [10]) was 0.06%, the Biodistribution (Rattus norvegicus [11]) was 1.03% and the Biodistribution (Rattus norvegicus [12]) was 0.35%. It also gave a Biodistribution (Rattus norvegicus [13]) of 0.04%, a Biodistribution (Rattus norvegicus [14]) of 0.04% and a Biodistribution (Rattus norvegicus [15]) of 0.58%. For the same molecule, the Biodistribution (Rattus norvegicus [16]) was 0.32%, the Biodistribution (Rattus norvegicus [17]) was 0.17% and the Biodistribution (Rattus norvegicus [18]) was 0.09%. The Biodistribution (Rattus norvegicus [19]) was 0.09%, the Biodistribution (Rattus norvegicus [20]) was 1.44% and the Biodistribution (Rattus norvegicus [21]) was 0.43%. The Biodistribution (Rattus norvegicus [22]) was 0.07 % ID·kg/g, the Biodistribution (Rattus norvegicus [23]) was 0.61% and the Biodistribution (Rattus norvegicus [24]) was 0.05%. It also gave a Biodistribution (Rattus norvegicus [25]) of 0.38%, a Biodistribution (Rattus norvegicus [26]) of 0.09% and a Biodistribution (Rattus norvegicus [27]) of 0.58%. The Biodistribution (Rattus norvegicus [28]) was 0.1%, the Biodistribution (Rattus norvegicus [29]) was 0.09% and the Biodistribution (Rattus norvegicus [30]) was 0.02 %ID·kg/g.
